The target of one assay is Glutamate NMDA receptor. Description: Displacement of [3H]CPP from NMDA receptor. The format is protein-complex assay, Rattus norvegicus. The method, boiled down:
(§1)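 Radioligand displacement using [3H]AMPA (AMPA), [3H]KA (kainate) or [3H]CPP (NMDA) on membrane preparations. Mean ± SEM of at least three independent results; one value estimated. Low-solubility compounds tested only at 200 μM.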

For assay [1], the target named is Glutamate receptor ionotropic, AMPA (Rattus norvegicus, UniProt P19490+P19491+P19492+P19493). Nature of the assay: Binding affinity for AMPA receptor using [3H]AMPA. Type of assay: protein-complex assay. Put shortly:
as §1

Assay [2] has as its target Glutamate receptor ionotropic, kainate. Description: Binding affinity for Ionotropic glutamate receptor kainate by [3H]-kainic acid displacement. Type of assay: protein-complex assay, Rattus norvegicus. Put shortly:
as §1

The target in assay [3] is Metabotropic glutamate receptor 5 (Homo sapiens) (UniProt P41594). Nature of the assay: Antagonist activity against mGlu 5a receptor in chinese hamster ovary cells using secondary messanger assay determined. The format is functional, cell-based. The note with it: Cricetulus griseus. The method, boiled down:
(§2)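 Cloned mGluRs measured with second-messenger assays; group I (mGlu1α, mGlu5α), mGlu2 and mGlu4α tested. Compounds tested for agonist and antagonist activity at 1 mM unless otherwise stated. Mean ± SEM of at least two independent results; some values estimated from partial concentration–response curves.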

The species entered for a further assay is Rattus norvegicus. Description: Excitatory activity in the rat cortical slice model. Type of assay: functional, organism-based. Put shortly: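 Rat cortical slice depolarizations evoked by excitatory amino acids; agonists applied 90 s at each concentration, with receptor selectivity checked using NBQX (AMPA) or CPP (NMDA). Poorly soluble compounds tested up to 200 μM.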

Assay [4] deals with Metabotropic glutamate receptor 1 (Homo sapiens) (UniProt Q13255). Nature of the assay: Antagonist activity against mGlu1-alpha receptor in chinese hamster ovary cells using secondary messanger assay determined. The format is functional, cell-based. The note with it: Cricetulus griseus. The method, boiled down:
as §2

For assay [5], the target named is Metabotropic glutamate receptor 2 (Homo sapiens) (UniProt Q14416). Description: Antagonist activity against mGlu 2 receptor in chinese hamster ovary cells using secondary messanger assay determined. Type of assay: functional, cell-based. The conditions noted are these: Cricetulus griseus. Put shortly: as §2
Metabotropic glutamate receptor 2 (Homo sapiens), sequence (Q14416 19-872 limits assumed): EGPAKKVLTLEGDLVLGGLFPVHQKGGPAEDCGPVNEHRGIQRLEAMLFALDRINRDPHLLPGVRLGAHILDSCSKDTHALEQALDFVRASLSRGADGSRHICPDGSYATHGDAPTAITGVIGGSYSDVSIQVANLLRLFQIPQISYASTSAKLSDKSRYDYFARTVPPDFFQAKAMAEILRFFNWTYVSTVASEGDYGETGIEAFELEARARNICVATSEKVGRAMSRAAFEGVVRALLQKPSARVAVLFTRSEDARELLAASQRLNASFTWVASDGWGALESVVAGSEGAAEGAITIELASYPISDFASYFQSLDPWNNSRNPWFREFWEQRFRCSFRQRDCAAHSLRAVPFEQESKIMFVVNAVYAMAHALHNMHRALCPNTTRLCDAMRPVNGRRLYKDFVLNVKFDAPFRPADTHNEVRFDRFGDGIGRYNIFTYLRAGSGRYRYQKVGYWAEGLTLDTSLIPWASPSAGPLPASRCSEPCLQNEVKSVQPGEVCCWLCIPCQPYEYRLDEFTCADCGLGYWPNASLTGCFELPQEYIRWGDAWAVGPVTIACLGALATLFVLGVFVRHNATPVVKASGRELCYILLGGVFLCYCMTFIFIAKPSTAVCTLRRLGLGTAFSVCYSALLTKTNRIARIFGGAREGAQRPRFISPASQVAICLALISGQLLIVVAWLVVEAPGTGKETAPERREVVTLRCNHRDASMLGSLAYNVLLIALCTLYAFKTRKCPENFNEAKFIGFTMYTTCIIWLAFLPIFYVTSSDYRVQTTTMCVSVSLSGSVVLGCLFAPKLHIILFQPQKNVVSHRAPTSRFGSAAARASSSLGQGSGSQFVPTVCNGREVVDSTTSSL
Assay [6] deals with Metabotropic glutamate receptor 4 (Homo sapiens) (UniProt Q14833). Nature of the assay: Antagonist activity against mGlu 4a receptor in chinese hamster ovary cells using secondary messanger assay determined. Type of assay: functional, cell-based. The note with it: Cricetulus griseus. The method, boiled down: as §2
Metabotropic glutamate receptor 4 (Homo sapiens), sequence (Q14833 whole entry): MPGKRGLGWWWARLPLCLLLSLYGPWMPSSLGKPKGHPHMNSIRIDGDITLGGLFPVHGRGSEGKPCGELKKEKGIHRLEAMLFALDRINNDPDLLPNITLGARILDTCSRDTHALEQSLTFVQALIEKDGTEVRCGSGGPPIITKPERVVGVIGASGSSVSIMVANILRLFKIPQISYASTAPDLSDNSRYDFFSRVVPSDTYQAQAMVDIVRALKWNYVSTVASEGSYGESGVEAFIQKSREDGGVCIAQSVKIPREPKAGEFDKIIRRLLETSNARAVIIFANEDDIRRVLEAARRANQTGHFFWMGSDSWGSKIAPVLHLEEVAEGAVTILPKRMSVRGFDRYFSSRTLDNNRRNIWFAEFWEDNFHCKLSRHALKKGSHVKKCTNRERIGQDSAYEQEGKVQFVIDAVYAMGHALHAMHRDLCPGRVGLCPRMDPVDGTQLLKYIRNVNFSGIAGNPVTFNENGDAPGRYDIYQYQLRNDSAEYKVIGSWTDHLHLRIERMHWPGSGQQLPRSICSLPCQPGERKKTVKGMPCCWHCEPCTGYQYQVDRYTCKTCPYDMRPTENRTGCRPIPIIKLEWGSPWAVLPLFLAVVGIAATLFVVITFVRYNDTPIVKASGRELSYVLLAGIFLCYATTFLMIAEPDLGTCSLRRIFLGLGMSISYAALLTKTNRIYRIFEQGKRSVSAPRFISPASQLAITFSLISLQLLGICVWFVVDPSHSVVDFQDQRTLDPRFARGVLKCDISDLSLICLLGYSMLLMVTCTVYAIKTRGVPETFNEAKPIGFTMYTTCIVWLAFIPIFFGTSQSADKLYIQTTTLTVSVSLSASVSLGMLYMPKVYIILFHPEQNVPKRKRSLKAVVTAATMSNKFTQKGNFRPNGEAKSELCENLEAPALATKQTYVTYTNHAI

SMILES strings stand for the structures. Bounds are passed on as bounds.

Metabotropic glutamate receptor 5 (Homo sapiens), sequence (P41594 21-1212 limits assumed): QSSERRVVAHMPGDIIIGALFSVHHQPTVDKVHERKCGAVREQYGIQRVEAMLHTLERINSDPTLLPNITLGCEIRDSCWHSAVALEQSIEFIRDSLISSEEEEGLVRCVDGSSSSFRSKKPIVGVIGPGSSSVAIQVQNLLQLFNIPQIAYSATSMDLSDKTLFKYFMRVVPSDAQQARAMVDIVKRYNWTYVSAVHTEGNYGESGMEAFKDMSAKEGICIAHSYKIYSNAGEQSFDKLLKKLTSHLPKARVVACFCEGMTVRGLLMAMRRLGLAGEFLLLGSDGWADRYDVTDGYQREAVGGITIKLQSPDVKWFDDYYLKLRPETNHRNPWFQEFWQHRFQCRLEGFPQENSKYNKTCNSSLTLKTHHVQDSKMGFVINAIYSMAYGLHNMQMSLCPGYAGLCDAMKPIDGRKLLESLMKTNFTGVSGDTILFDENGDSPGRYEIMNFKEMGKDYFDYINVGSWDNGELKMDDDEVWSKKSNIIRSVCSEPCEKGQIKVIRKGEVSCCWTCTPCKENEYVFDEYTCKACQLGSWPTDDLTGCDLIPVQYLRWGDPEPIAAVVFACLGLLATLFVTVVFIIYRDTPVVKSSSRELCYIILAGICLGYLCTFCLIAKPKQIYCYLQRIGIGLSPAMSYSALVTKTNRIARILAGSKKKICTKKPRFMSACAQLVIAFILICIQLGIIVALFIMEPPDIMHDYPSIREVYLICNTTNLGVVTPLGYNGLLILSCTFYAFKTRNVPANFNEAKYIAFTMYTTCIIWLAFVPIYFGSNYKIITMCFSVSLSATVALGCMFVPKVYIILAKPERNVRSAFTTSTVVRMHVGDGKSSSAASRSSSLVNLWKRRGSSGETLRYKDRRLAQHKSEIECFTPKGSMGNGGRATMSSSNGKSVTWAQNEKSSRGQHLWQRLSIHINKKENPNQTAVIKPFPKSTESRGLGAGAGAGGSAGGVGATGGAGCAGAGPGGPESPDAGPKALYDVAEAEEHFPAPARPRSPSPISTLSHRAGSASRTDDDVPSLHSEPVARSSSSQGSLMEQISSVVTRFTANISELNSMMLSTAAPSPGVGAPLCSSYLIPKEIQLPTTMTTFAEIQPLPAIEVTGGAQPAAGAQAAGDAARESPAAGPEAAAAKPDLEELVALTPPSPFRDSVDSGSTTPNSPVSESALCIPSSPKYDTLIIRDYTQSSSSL
Metabotropic glutamate receptor 1 (Homo sapiens), sequence (Q13255 19-1194 limits assumed): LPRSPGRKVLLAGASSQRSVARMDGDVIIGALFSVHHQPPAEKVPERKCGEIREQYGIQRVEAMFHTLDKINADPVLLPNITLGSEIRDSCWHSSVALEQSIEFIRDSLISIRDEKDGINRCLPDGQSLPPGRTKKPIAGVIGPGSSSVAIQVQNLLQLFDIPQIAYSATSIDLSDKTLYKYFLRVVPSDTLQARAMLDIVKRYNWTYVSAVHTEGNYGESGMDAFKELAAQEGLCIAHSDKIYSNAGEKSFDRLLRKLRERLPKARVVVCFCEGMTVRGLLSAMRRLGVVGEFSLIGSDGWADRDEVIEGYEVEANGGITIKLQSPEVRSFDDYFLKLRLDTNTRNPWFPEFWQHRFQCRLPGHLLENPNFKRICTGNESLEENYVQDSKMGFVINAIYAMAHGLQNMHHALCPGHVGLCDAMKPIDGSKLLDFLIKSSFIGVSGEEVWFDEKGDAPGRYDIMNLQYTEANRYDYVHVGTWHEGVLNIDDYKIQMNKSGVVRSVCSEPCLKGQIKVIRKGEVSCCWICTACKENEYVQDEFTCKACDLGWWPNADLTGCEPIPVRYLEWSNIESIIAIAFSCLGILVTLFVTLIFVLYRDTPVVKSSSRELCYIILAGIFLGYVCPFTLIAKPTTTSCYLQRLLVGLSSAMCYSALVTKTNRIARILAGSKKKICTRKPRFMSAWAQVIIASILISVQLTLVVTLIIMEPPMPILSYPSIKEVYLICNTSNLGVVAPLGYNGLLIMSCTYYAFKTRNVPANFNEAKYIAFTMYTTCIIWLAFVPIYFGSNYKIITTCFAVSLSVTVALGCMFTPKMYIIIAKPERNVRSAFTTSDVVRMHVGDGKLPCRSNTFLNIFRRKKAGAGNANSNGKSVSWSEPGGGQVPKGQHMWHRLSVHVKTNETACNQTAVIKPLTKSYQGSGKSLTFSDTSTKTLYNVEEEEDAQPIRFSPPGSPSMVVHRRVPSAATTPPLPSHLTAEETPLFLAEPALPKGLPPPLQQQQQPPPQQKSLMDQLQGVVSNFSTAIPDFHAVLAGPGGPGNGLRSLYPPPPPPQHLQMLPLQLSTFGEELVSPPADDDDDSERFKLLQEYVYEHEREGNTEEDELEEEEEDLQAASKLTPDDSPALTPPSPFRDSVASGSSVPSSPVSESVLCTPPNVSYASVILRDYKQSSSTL

The IC50 is the concentration that gives 50% inhibition. The low end stands for greater potency in that assay, the high end for weaker potency in that assay. In the case of `CCCCc1c(C[C@H](N)C(=O)O)o[nH]c1=O`, the IC50 at Glutamate NMDA receptor is above 100 µM; in assay [1], 0.48 µM; in assay [2] it was above 100 µM.

A word on the Kb: it is the affinity of an antagonist, worked out from how it opposes an agonist. A higher Kb goes with lower antagonist affinity. The EC50 is the midpoint of the concentration-response curve. A low value points to an effect from little substance. For the molecule `CCCCCCc1c(O)noc1C[C@H](N)C(=O)O`, the results for the Kb in assay [3] and in assay [4] were 61 µM and 30 µM, respectively. The IC50 (on Glutamate NMDA receptor; in assay [1]; in assay [2]) was above 100 µM in each case. Moreover, the EC50 in the assay listed under Rattus norvegicus is above 1000 µM.

In the case of `CCCCCCc1c(O)noc1C[C@@H](N)C(=O)O`, the IC50 (at Glutamate NMDA receptor; in assay [1]; in assay [2]) was above 100 µM throughout. The same molecule returned an EC50 in the assay filed under Rattus norvegicus above 1000 µM.

`Cc1c(O)noc1CC(N)C(=O)O` (stereo not drawn) gave an EC50 in the assay listed under Rattus norvegicus of 18 µM. The molecule further returned a concentration for half-maximal inhibition (IC50) in assay [1] of 0.32 µM.

For `N[C@H](Cc1onc(O)c1-c1ccccc1)C(=O)O`, the IC50 on Glutamate NMDA receptor is 31 µM; in assay [1], above 100 µM; in assay [2] it was above 100 µM. Also, the EC50 in the assay filed under Rattus norvegicus was above 1000 µM.

Take `CCCCCCc1c(O)noc1CC(N)C(=O)O` (stereo not drawn): the IC50 (at Glutamate NMDA receptor; in assay [1]; in assay [2]) was above 100 µM throughout. The EC50 in the assay filed under Rattus norvegicus is above 1000 µM.

Regarding `CCCCCCCc1c(O)noc1CC(N)C(=O)O` (stereo not drawn), the IC50 (at Glutamate NMDA receptor; in assay [1]; in assay [2]) was above 100 µM in each case. The same molecule yielded a 50% effective concentration (EC50) in the assay filed under Rattus norvegicus above 500 µM.

Turning to `CCCCCc1c(O)noc1CC(N)C(=O)O` (stereo not drawn), the IC50 at Glutamate NMDA receptor is above 100 µM; in assay [1], 11 µM; in assay [2] it was above 100 µM. The same molecule showed an EC50 in the assay listed under Rattus norvegicus of 630 µM.

Take `CCCCCCCCc1c(O)noc1CC(N)C(=O)O` (stereo not drawn): the Kb in assay [5], in assay [4] and in assay [6] was above 100 µM in each case. The EC50 in the assay listed under Rattus norvegicus was above 500 µM.

On to `N[C@@H](Cc1onc(O)c1-c1ccccc1)C(=O)O`, for which the results for the IC50 (at Glutamate NMDA receptor; in assay [1]; in assay [2]) were above 100 µM, 23 µM and above 100 µM, respectively. In the assay listed under Rattus norvegicus, this molecule had an EC50 of 395 µM.

`CCCCc1c(O)noc1C[C@H](N)C(=O)O`: the Kb in assay [3] came to 97 µM.

Take `NC(Cc1onc(O)c1-c1ccccc1)C(=O)O` (stereo not drawn): the IC50 on Glutamate NMDA receptor was above 100 µM; in assay [1], 39 µM; in assay [2], above 100 µM. The EC50 in the assay filed under Rattus norvegicus was determined as 590 µM.

On to `N[C@@H](Cc1cc(=O)[nH]o1)C(=O)O`, for which the results for the IC50 (at Glutamate NMDA receptor; in assay [1]; in assay [2]) were above 100 µM, 0.8 µM and above 100 µM, respectively. Also, the EC50 in the assay listed under Rattus norvegicus was found to be 330 µM.

The record behind these values is ChEMBL document CHEMBL1134383, “Synthesis and pharmacology of 3-isoxazolol amino acids as selective antagonists at group I metabotropic glutamic acid receptors” (J Med Chem, 2001).
